Screens from PubChem.
RBBP9 inhibitor: inhibitors of human serine hydrolase RBBP9; recombinant RBBP9, FP-Rh probe fluorescence polarization; inhibition, % at 7.94 µM; 220,000 tested, 0.2% active;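 active = inhibition above the campaign mean of all tested compounds plus 3 SD, cut at about 14% in these data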;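 also: plate controls were DMSO wells with RBBP9 for no effect and wells lacking RBBP9 protein for full effect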
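Assay system: recombinant human RBBP9; Reagent: Serine-hydrolase probe FP-Rh, 375 nM pre-mixing; Doses: 7.94 µM single dose, 0.794% DMSO; Incubation: 30 min then 45 min, 25 °C; Detection: fluorescence polarization (mP), excitation 525 nm, emission 598 nm; Evaluation: percent inhibition from mP, scaled between DMSO and no-protein wells.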
Furin inhibitor: human furin inhibition. 220,000 tested, 0.061% active. AID 463115. P09958. purified furin, fluorogenic substrate cleavage. inhibition, % at 20 µM or 30 µM; in the data active = inhibition above about 25%
Target sequence (P09958 108-714 limits assumed): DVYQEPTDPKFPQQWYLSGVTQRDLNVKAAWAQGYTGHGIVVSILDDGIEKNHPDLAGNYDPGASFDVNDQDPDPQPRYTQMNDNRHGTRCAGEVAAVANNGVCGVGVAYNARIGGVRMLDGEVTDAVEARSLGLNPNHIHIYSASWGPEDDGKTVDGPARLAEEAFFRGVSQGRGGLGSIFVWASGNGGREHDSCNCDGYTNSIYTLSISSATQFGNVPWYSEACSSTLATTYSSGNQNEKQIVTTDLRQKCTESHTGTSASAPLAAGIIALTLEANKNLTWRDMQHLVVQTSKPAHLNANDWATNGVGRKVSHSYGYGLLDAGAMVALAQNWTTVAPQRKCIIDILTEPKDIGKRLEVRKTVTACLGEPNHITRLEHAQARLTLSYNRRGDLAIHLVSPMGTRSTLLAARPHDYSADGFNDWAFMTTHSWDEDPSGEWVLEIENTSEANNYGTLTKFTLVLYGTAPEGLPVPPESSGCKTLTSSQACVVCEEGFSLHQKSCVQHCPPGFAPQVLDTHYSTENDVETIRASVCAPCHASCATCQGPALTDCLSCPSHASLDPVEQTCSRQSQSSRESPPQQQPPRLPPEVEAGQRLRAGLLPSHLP
p47phox inh: inhibitors of human p47phox binding; 220,000 tested, 0.53% active; inhibition, % at 24.7 µM; p47phox/p22phox peptide binding, fluorescence polarization, 2 h; AID 1274; P14598;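 active = inhibition above about 30%, limit read from the data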;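 also: 0% = p47phox with labelled peptide and 100% = labelled peptide alone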
Calpain2 inh: calpain II (pig) inhibition. 220,000 tested, 0.37% active. purified calpain II, fluorogenic peptide substrate, 30 min. inhibition, % at 16 µM. AID 1236;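 active = inhibition above about 50%, limit read from the data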
RBBP9 inh conf: human RBBP9 inhibition, confirmation; shares compounds with RBBP9 inhibitor; 410 tested, 36% active; inhibition, % at 7.94 µM; AID 1537; recombinant RBBP9, FP-Rh probe fluorescence polarization;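 active = inhibition above the hit cutoff derived for the primary screen, cut at about 15% in these data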;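 also: 0% = RBBP9 with DMSO and 100% = wells lacking RBBP9 protein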
* = called active by the depositor; nt = no result given. Compounds with a hit are over-represented: about 1.1% of the library has one in this group of screens.

SMILES	RBBP9 inhibitor	Furin inhibitor	p47phox inh	Calpain2 inh	RBBP9 inh conf
Cc1nn(-c2ccccc2)c2c1C(c1ccccc1)C(C#N)=C(N)O2 (stereo not drawn)	16.4*	-23.0	-8.9	16.9	7.9
Cc1c(CNC(=O)C2CC2)c(-n2cccc2)n(Cc2ccccc2)c1C	-6.4	-15.8	2.4	6.2	nt
CCOc1ccccc1NC(=O)CSc1nnc2ccc(-c3cccnc3)nn12	15.3*	-4.4	0.8	-7.7	9.2
CCn1c(CSc2nccn2C)nc2cc(C(=O)O)ccc21	14.7*	-17.3	-5.0	-27.5	17.3*
CC1Cc2cc(/C(O)=C3/C(=O)C(=O)N(CCCn4ccnc4)C3c3ccncc3)ccc2O1 (stereo not drawn)	14.4*	-5.9	-12.6	-23.2	4.3
N#C/C(=C\c1cc(O)c(O)c(O)c1)C(N)=O	18.2*	5.8	-10.5	18.9	20.4*
CCOC(=O)C1=C(COc2ccc(F)cc2Cl)NC(=O)NC1c1cc(C)ccc1C (stereo not drawn)	1.8	-19.9	5.9	37.4	nt
O=C(c1cccc(F)c1)N1CCN(S(=O)(=O)Cc2ccccc2)CC1	-3.3	-21.8	2.0	-21.6	nt
CC(=O)C(Sc1ncnc2sc3c(c12)CCCC3)C(C)=O	-14.4	-11.6	-8.8	4.2	nt
COc1cccc(-n2c(SCC(=O)N3CCc4ccccc43)nnc2-c2c[nH]c3ccccc23)c1	-1.8	-7.3	13.6	-18.3	nt
Cc1nn(CCc2nn[nH]n2)c2nc(-c3ccc(C4CCCCC4)cc3)cc(C(F)(F)F)c12	-8.7	-5.0	-25.3	-9.4	nt
Cc1[nH]c2ccccc2c1C(=O)COC(=O)c1ccc[n+]([O-])c1	15.8*	-8.0	0.2	3.5	-0.3
CCOc1cccc(CN2CCN(Cc3ccc(C)o3)C(CCO)C2)c1O (stereo not drawn)	14.7*	-12.5	-4.6	10.8	0.5
NC(=O)CC1Nc2cccc3cccc(c23)NC1=O (stereo not drawn)	28.8*	2.3	3.7	7.7	6.5
COCCN=c1scc(-c2cccs2)n1/N=C/c1ccc(O)c(O)c1O	35.8*	-7.8	8.1	65.2*	63.4*
COc1ccc(S(=O)(=O)N(C(=O)c2ccco2)c2cc3sc(=O)oc3c3ccccc23)cc1	28.9*	-21.7	-17.2	-6.1	9.0
Cn1ccnc1SCC(=O)Nc1cccc(S(=O)(=O)N2CCCCC2)c1	-11.9	-27.7	3.3	9.3	nt
C/C(=N\OC(=O)c1ccc(C)cc1)c1sc(C)nc1C	3.8	-12.0	-2.5	-9.5	nt
CC(C)=NOC(=O)c1c(C)noc1-c1snnc1C	18.3*	-20.2	-6.3	-2.4	3.8
COc1ccccc1C/C(N)=N/OC(=O)c1ccco1	0.3	-32.5	-9.9	-35.1	nt
C=CCn1c(SCC(=O)NCC2CCCO2)nnc1-c1ccccc1 (stereo not drawn)	-2.5	-14.8	-3.2	7.0	nt
COc1ccc(-c2cc(O)cc(O)c2)cc1	34.8*	-14.5	-3.8	-9.9	4.9
Cc1ccc(CCP(=O)(O)CN2CCOCC2)cn1	17.6*	-13.7	-3.7	-20.5	-1.7
CN1CCc2cc3c(c4c2[C@H]1[C@H](O)c1ccccc1-4)OCO3	-3.3	-7.6	11.1	-34.8	nt
O=C1C(CSCc2ccccc2)NC(=S)N1c1ccccc1 (stereo not drawn)	29.9*	-12.4	-20.9	-26.7	19.6*
SMILES	RBBP9 inhibitor	Furin inhibitor	p47phox inh	Calpain2 inh	RBBP9 inh conf
COc1ccc(NC(=S)NCc2ccco2)c(OC)c1	17.2*	1.8	-7.1	-3.9	8.7
CC(=O)c1c(C(C)=O)c(C)n(-c2cccc3cccnc23)c1C	28.7*	-10.4	-10.7	21.3	4.0
O=C(CSc1nc2ccccc2c(=O)n1-c1ccccc1)N1CCCc2ccccc21	1.2	-14.1	-36.3	-7.3	nt
O=C(Nc1cc(Cl)cc(Cl)c1)c1ccc(Cn2c(=O)[nH]c3ccsc3c2=O)cc1	-6.3	-19.5	-10.2	-19.1	nt
COC(=O)c1ccc(N2C(=O)CC(N3CCN(c4ccccc4)CC3)C2=O)cc1 (stereo not drawn)	21.2*	2.1	nt	nt	10.3
Cc1cc2ccccc2nc1SCC(=O)N1c2ccccc2CC1C (stereo not drawn)	14.4*	3.0	-13.3	6.7	-2.2
O=C(COC(=O)/C=C/c1ccc(Cl)cc1)NCCc1ccccc1	16.6*	-14.0	-3.2	12.0	-0.8
COC(=O)CS(=O)(=O)c1ccsc1C(=O)Nc1ccc(F)cc1	-13.8	-24.4	-5.1	-10.8	nt
COc1ccc(C(=O)N2CCOC2CNC(=O)C(=O)NCc2ccc3c(c2)OCO3)cc1 (stereo not drawn)	-2.2	-30.1	nt	-9.5	nt
CCCOc1ccc(/C=N/NC(=O)CSc2ccccn2)cc1OC	16.9*	-4.3	5.3	18.9	9.4
CCN=c1scc(C)n1/N=C/c1ccc(O)c(O)c1O	33.9*	-2.2	-6.3	-61.8	60.8*
O=[N+]([O-])c1c(NCCCO)cc(Sc2nc3ccccc3s2)c2nonc12	17.2*	-18.3	14.6	-31.2	23.0*
Cc1nnc(Sc2cc(NCCCO)c([N+](=O)[O-])c3nonc23)s1	21.8*	-14.7	6.6	31.6	30.5*
CCOc1ccc(S(=O)(=O)Nc2ccc(Cl)cn2)c(C)c1C	16.9*	-19.6	-13.7	-8.4	3.3
Cc1cc(Cl)ccc1OCCCC(=O)OCC(N)=O	-4.9	-19.1	-0.7	-26.5	nt
CCn1c(SCC(=O)c2ccccc2)nnc1-c1cccnc1	15.5*	-26.7	5.9	-31.6	5.5
O=C(O[C@@H]1OC2COC(=O)c3cc(O)c(O)c(O)c3-c3c(cc(O)c(O)c3O)C(=O)O[C@@H]([C@H]1O)[C@@H]2O)c1cc(O)c(O)c(O)c1	19.3*	-5.6	-4.5	27.6	31.5*
Cc1ccccc1N/C=C/C(=C(C#N)C#N)N(C)C	4.3	-19.2	-0.2	21.3	nt
Cc1nn(-c2ccccc2)c(Cl)c1/C=N/NC(=O)CNC(=O)c1ccccc1Cl	38.7*	-17.5	-3.0	1.6	3.0
O=C(NC1CCCC1)C1CC1c1ccccc1 (stereo not drawn)	3.4	25.4*	-8.9	-4.1	nt
O=C(N/N=C/c1ccc[nH]1)c1ccc([N+](=O)[O-])cc1	-4.8	4.6	-15.7	21.6	nt
CCCCCCCCn1ccc(=N)cc1	-8.5	-9.4	7.3	-3.5	nt
Cc1ccc(Nc2nc(-c3ccc(O)c(O)c3)cs2)nc1	22.2*	-21.3	-6.0	-84.9	45.9*
COC(=O)C1=C(C)Nc2[nH]c(=S)[nH]c(=O)c2C1c1ccc(O)cc1 (stereo not drawn)	-5.3	-18.1	-5.1	16.9	nt
Cc1nc2cc(NC(=O)N(C)c3ccc4ccccc4c3)ccc2o1	15.8*	-55.9	-21.5	11.3	4.5
NC1=NC(=O)C(CC(=O)NCc2ccccc2)S1 (stereo not drawn)	-8.5	-4.9	2.5	-0.9	nt
Cc1cc(C)nc(N2CCCC(C(=O)NCc3ccccc3F)C2)n1 (stereo not drawn)	-3.2	-17.6	-2.3	-23.0	nt
COc1cc(/C=N/Nc2ccccc2[N+](=O)[O-])cc(OC)c1O	11.1	-17.1	3.1	-22.2	nt
Cc1cc(C)c(NC(N)=S)c(C)c1	-11.6	3.7	-13.7	11.3	nt
